# Reference: ChEMBL document CHEMBL3797027, “Potent anti-proliferative actions of a non-diuretic glucosamine derivative of ethacrynic acid” (Bioorg Med Chem Lett, 2016)
# Activity calls are given as the source filed them. No cut-off for these calls is given here.
# Columns and labels:
# MDA-MB-231 = test: Cytotoxic activity against human MDA-MB-231 cells assessed as inhibition of cell proliferation incubated for 72 hrs by MTT assay; type: functional, cell-based
# Outline: (§1)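 MTT cell survival assay. IC50 is the concentration that inhibits tumour cell proliferation by 50%, read from cell survival curves. Values are given as mean ± SD of three independent experiments.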
# [1] = Cytotoxic activity against human MCF10A cells assessed as inhibition of cell proliferation incubated for 72 hrs by MTT assay; type: cell-based; settings: mcf-10a; outline: as §1
# HT-29 = test: Cytotoxic activity against human HT-29 cells assessed as inhibition of cell proliferation incubated for 72 hrs by MTT assay; type: functional, cell-based; settings: HT-29, 72 h; outline: as §1
# [2] = Cytotoxic activity against human GBM10 cells assessed as inhibition of cell proliferation incubated for 72 hrs by MTT assay; type: functional, cell-based; settings: GBM10, 72 h; outline: as §1
# [3] = Cytotoxic activity against human SKBR3 cells assessed as inhibition of cell proliferation incubated for 72 hrs by MTT assay; type: functional, cell-based; settings: SK-BR-3, 72 h; outline: as §1
# [4] = Cytotoxic activity against human HT1080 cells assessed as inhibition of cell proliferation incubated for 72 hrs by MTT assay; type: functional, cell-based; settings: HT-1080, 72 h; outline: as §1
# [5] = Cytotoxic activity against human SF188 cells assessed as inhibition of cell proliferation incubated for 72 hrs by MTT assay; type: functional, cell-based; settings: SF-188, 72 h; outline: as §1
# Mus musculus = test: Toxic diuretic effect in 12 hrs fasted CD1 mouse assessed as increase in urine output at 10 mg/kg, ip measured 0 to 6 hrs post dose relative to untreated control; type: toxicity, organism-based; settings: in vivo
# Outline: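 Female CD-1 mice fasted 12 h, then given compound IP at 10 mg/kg in PEG/EtOH/H2O (54:14:32). Vehicle control group included. Mice were housed singly in metabolic cages with free access to water. Voided urine was collected in graduated tubes under the cages over 0–6 h and 6–24 h after injection.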
# [6] = Cytotoxic activity against human H1299 cells assessed as inhibition of cell proliferation incubated for 72 hrs by MTT assay; type: functional, cell-based; settings: NCI-H1299, 72 h; outline: as §1
# MDA-MB-468 = test: Cytotoxic activity against human MDA-MB-468 cells assessed as inhibition of cell proliferation incubated for 72 hrs by MTT assay; type: functional, cell-based; settings: MDA-MB-468, 72 h; outline: as §1
# MCF7 = test: Cytotoxic activity against human MCF7 cells assessed as inhibition of cell proliferation incubated for 72 hrs by MTT assay; type: functional, cell-based; settings: MCF7, 72 h; outline: as §1
# [7] = Cytotoxic activity against human HCT116 cells assessed as inhibition of cell proliferation incubated for 72 hrs by MTT assay; type: functional, cell-based; settings: HCT-116, 72 h; outline: as §1
Compound,growth inhibition (GI) (MDA-MB-231),Activity [1],IC50 (HT-29) [µM],IC50 [2] [µM],IC50 [3] [µM],"IC50 (MDA-MB-231; MDA-MB-231, 72 h) [µM]",IC50 [4] [µM],IC50 [5] [µM],fold change (FC) (Mus musculus),IC50 [6] [µM],IC50 (MDA-MB-468) [µM],IC50 (MCF7) [µM],IC50 [7] [µM]
N[C@H]1C(O)O[C@H](CO)[C@@H](O)[C@@H]1O (stereo partly drawn) [GLUCOSAMINE],inactive,Non-toxic,–,–,–,–,–,–,–,–,–,–,–
C=C(CC)C(=O)c1ccc(OCC(=O)O)c(Cl)c1Cl [ETHACRYNIC ACID],–,–,62.4,29.9,34.2,45.2,54.5,31.7,<= 6,44.3,81.5,28.9,30.2
